Experimental data reported in ChEMBL document CHEMBL1772954, “Antifungal, cytotoxic and SAR studies of a series of N-alkyl, N-aryl and N-alkylphenyl-1,4-pyrrolediones and related compounds” (Bioorg Med Chem, 2011).
Values after ≈ are worked out from the molar mass of the structure shown.

Tests used:
[1] = test system: MCF7; assay: Cytotoxicity against human MCF7 cells assessed as cell growth after 2 days by sulforhodamine B assay; format: functional; details: MCF7, 48 h
How it was run: (§1)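 NCI cell lines were run by the Monks method: cells were plated with compounds from DMSO stocks and incubated 2 days at 37 °C in 5% CO2, in duplicate. Cells were fixed with cold TCA, stained with 0.4% SRB, and the bound dye was solubilized in 10 mM tris-base and read at 515 nm. The zero-day control was subtracted, and GI50 was taken from the curves.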

[2] = test system: NCI-H460; assay: Cytotoxicity against human H460 cells assessed as cell growth after 2 days by sulforhodamine B assay; format: functional; details: NCI-H460, 48 h; how it was run: as §1
[3] = test system: Candida tropicalis; assay: Antifungal activity against Candida tropicalis C 131 2000; format: functional
How it was run: (§2)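 CLSI M27-A3 broth microdilution in RPMI-1640 buffered to pH 7.0 with MOPS. Inoculum 1-5 × 10^3 CFU/mL. Compound twofold dilutions from 250 to 0.24 µg/ml, final DMSO <1%. Incubated at 35 °C in a moist, dark chamber and read at 48 h. MIC is the lowest concentration giving total growth inhibition. For MFC, 5 µL from clear wells was plated in duplicate on SDA; MFC is the lowest concentration with no growth.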

[4] = test system: Trichophyton rubrum; assay: Antifungal activity against Trichophyton rubrum C 113 2000; format: functional
How it was run: (§3)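 Dermatophytes tested by CLSI M38-A2 microdilution in MOPS-buffered RPMI-1640 at pH 7.0. Inoculum 1-5 × 10^3 CFU/mL; compounds 250 to 0.24 µg/ml in twofold steps, final DMSO <1%. Incubated at 28 °C in a moist, dark chamber and read according to control growth. MIC is the lowest concentration with complete inhibition. MFC is the lowest concentration with no growth after duplicate subculture on SDA.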

[5] = Cytotoxicity against human erythrocytes assessed as hemolysis by spectrometric analysis; format: cell-based, Erythrocyte
How it was run: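 Human heparinized red blood cells were washed in PBS at pH 7.0 and suspended at 4% in sterile 5% glucose. Compounds from DMSO stocks were diluted in 5% glucose to final concentrations of 250 to 0.24 µg/ml and incubated with the cells at 37 °C. Released hemoglobin was read at 540 nm. HC50 is the concentration giving 50% lysis relative to the drug-free value.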

[6] = test system: Trichophyton mentagrophytes; assay: Antifungal activity against Trichophyton mentagrophytes ATCC 9972; format: functional; how it was run: as §3
[7] = test system: Saccharomyces cerevisiae; assay: Antifungal activity against Saccharomyces cerevisiae ATCC 9763; format: functional; how it was run: as §2
[8] = test system: Aspergillus fumigatus; assay: Antifungal activity against Aspergillus fumigatus ATCC 26934; format: functional
How it was run: (§4)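 Broth microdilution per CLSI M38-A2 in RPMI-1640 with MOPS at pH 7.0. Inoculum 1-5 × 10^3 CFU/mL, with twofold compound dilutions spanning 250-0.24 µg/ml (final DMSO <1%). Plates incubated at 35 °C, moist and dark, and read when the control fungus had grown. MIC is total growth inhibition. MFC comes from subculturing clear wells in duplicate onto SDA.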

[9] = test system: Cryptococcus neoformans; assay: Antifungal activity against Cryptococcus neoformans ATCC 32264; format: functional; how it was run: as §2
[10] = test system: Candida albicans; assay: Antifungal activity against Candida albicans ATCC 10213; format: functional; how it was run: as §2
[11] = test system: Aspergillus flavus; assay: Antifungal activity against Aspergillus flavus ATCC 9170; format: functional; how it was run: as §4
[12] = test system: Aspergillus niger; assay: Antifungal activity against Aspergillus niger ATCC 9029; format: functional; how it was run: as §4
[13] = test system: SF-268; assay: Cytotoxicity against human SF268 cells assessed as cell growth after 2 days by sulforhodamine B assay; format: functional; details: SF-268, 48 h; how it was run: as §1
[14] = test system: Nannizzia gypsea; assay: Antifungal activity against Microsporum gypseum C 115 2000; format: functional; how it was run: as §3

MIC [3] [mg/L]	MIC [4] [mg/L]	MIC [6] [mg/L]	MIC [7] [mg/L]	MIC [8] [mg/L]	MIC [9] [mg/L]	MIC [10] [mg/L]	MIC [11] [mg/L]	SMILES	GI50 [1] [mg/L]	GI50 [2] [mg/L]	MFC [3] [mg/L]	MFC [4] [mg/L]	HC50 [5] [µg/mL]	MFC [6] [mg/L]	MFC [7] [mg/L]	MFC [8] [mg/L]	MFC [9] [mg/L]	MFC [10] [mg/L]	MFC [11] [mg/L]	MFC [12] [mg/L]	also measured
15.6 (≈ 74.7 µM)	3.9 (≈ 18.6 µM)	3.9 (≈ 18.6 µM)	7.81 (≈ 37.3 µM)	31.2 (≈ 149 µM)	7.81 (≈ 37.3 µM)	15.6 (≈ 74.7 µM)	62.5 (≈ 299 µM)	O=C1C=CC(=O)N1c1ccc(F)cc1F	> 10	> 10	31.2 (≈ 149 µM)	7.81 (≈ 37.3 µM)	> 250	7.81 (≈ 37.3 µM)	15.6 (≈ 74.7 µM)	31.2 (≈ 149 µM)	7.81 (≈ 37.3 µM)	31.2 (≈ 149 µM)	62.5 (≈ 299 µM)	31.2 (≈ 149 µM)	MIC [12]: 15.6 mg/L (≈ 74.7 µM); GI50 [13]: > 10 mg/L; MFC [14]: 7.81 mg/L (≈ 37.3 µM); MIC [14]: 3.9 mg/L (≈ 18.6 µM)
3.9 (≈ 17 µM)	1.95 (≈ 8.5 µM)	1.95 (≈ 8.5 µM)	3.9 (≈ 17 µM)	15.6 (≈ 68.2 µM)	3.9 (≈ 17 µM)	3.9 (≈ 17 µM)	62.5 (≈ 273 µM)	CC(C)(C)c1ccccc1N1C(=O)C=CC1=O	> 10	> 10	3.9 (≈ 17 µM)	3.9 (≈ 17 µM)	> 250	3.9 (≈ 17 µM)	7.81 (≈ 34.1 µM)	31.2 (≈ 136 µM)	7.81 (≈ 34.1 µM)	3.9 (≈ 17 µM)	62.5 (≈ 273 µM)	125 (≈ 545 µM)	MIC [12]: 62.5 mg/L (≈ 273 µM); GI50 [13]: > 10 mg/L; MFC [14]: 3.9 mg/L (≈ 17 µM); MIC [14]: 1.95 mg/L (≈ 8.5 µM)
62.5 (≈ 449 µM)	3.9 (≈ 28 µM)	7.81 (≈ 56.1 µM)	15.6 (≈ 112 µM)	15.6 (≈ 112 µM)	7.81 (≈ 56.1 µM)	62.5 (≈ 449 µM)	15.6 (≈ 112 µM)	CCCN1C(=O)C=CC1=O	> 10	> 10	125 (≈ 898 µM)	7.81 (≈ 56.1 µM)	> 250	7.81 (≈ 56.1 µM)	31.2 (≈ 225 µM)	31.2 (≈ 225 µM)	15.6 (≈ 112 µM)	125 (≈ 898 µM)	15.6 (≈ 112 µM)	15.6 (≈ 112 µM)	MIC [12]: 15.6 mg/L (≈ 112 µM); GI50 [13]: > 10 mg/L; MFC [14]: 7.81 mg/L (≈ 56.1 µM); MIC [14]: 3.9 mg/L (≈ 28 µM)
3.9 (≈ 25.5 µM)	1.95 (≈ 12.7 µM)	1.95 (≈ 12.7 µM)	1.95 (≈ 12.7 µM)	1.95 (≈ 12.7 µM)	3.9 (≈ 25.5 µM)	3.9 (≈ 25.5 µM)	1.95 (≈ 12.7 µM)	CCCCN1C(=O)C=CC1=O	> 10	> 10	3.9 (≈ 25.5 µM)	1.95 (≈ 12.7 µM)	> 250	3.9 (≈ 25.5 µM)	1.95 (≈ 12.7 µM)	1.95 (≈ 12.7 µM)	7.81 (≈ 51 µM)	15.6 (≈ 102 µM)	7.81 (≈ 51 µM)	3.9 (≈ 25.5 µM)	MIC [12]: 3.9 mg/L (≈ 25.5 µM); GI50 [13]: > 10 mg/L; MFC [14]: 3.9 mg/L (≈ 25.5 µM); MIC [14]: 3.9 mg/L (≈ 25.5 µM)
31.2 (≈ 281 µM)	3.9 (≈ 35.1 µM)	7.81 (≈ 70.3 µM)	7.81 (≈ 70.3 µM)	15.6 (≈ 141 µM)	15.6 (≈ 141 µM)	62.5 (≈ 563 µM)	15.6 (≈ 141 µM)	CN1C(=O)C=CC1=O	> 10	> 10	62.5 (≈ 563 µM)	15.6 (≈ 141 µM)	> 250	15.6 (≈ 141 µM)	15.6 (≈ 141 µM)	62.5 (≈ 563 µM)	62.5 (≈ 563 µM)	125 (≈ 1130 µM)	31.2 (≈ 281 µM)	15.6 (≈ 141 µM)	MIC [12]: 7.81 mg/L (≈ 70.3 µM); GI50 [13]: > 10 mg/L; MFC [14]: 7.81 mg/L (≈ 70.3 µM); MIC [14]: 7.81 mg/L (≈ 70.3 µM)
15.6 (≈ 62 µM)	1.95 (≈ 7.74 µM)	1.95 (≈ 7.74 µM)	7.81 (≈ 31 µM)	31.2 (≈ 124 µM)	7.81 (≈ 31 µM)	15.6 (≈ 62 µM)	31.2 (≈ 124 µM)	O=C1C=CC(=O)N1c1ccc(Br)cc1	> 10	> 10	62.5 (≈ 248 µM)	3.9 (≈ 15.5 µM)	> 250	3.9 (≈ 15.5 µM)	15.6 (≈ 62 µM)	62.5 (≈ 248 µM)	15.6 (≈ 62 µM)	31.2 (≈ 124 µM)	62.5 (≈ 248 µM)	62.5 (≈ 248 µM)	MIC [12]: 31.2 mg/L (≈ 124 µM); GI50 [13]: > 10 mg/L; MFC [14]: 3.9 mg/L (≈ 15.5 µM); MIC [14]: 3.9 mg/L (≈ 15.5 µM)
31.2 (≈ 104 µM)	3.9 (≈ 13 µM)	3.9 (≈ 13 µM)	7.81 (≈ 26.1 µM)	62.5 (≈ 209 µM)	7.81 (≈ 26.1 µM)	31.2 (≈ 104 µM)	62.5 (≈ 209 µM)	O=C1C=CC(=O)N1c1ccc(I)cc1	> 10	> 10	62.5 (≈ 209 µM)	7.81 (≈ 26.1 µM)	> 250	7.81 (≈ 26.1 µM)	7.81 (≈ 26.1 µM)	125 (≈ 418 µM)	15.6 (≈ 52.3 µM)	62.5 (≈ 209 µM)	125 (≈ 418 µM)	125 (≈ 418 µM)	MIC [12]: 62.5 mg/L (≈ 209 µM); GI50 [13]: > 10 mg/L; MFC [14]: 7.81 mg/L (≈ 26.1 µM); MIC [14]: 3.9 mg/L (≈ 13 µM)
62.5 (≈ 499 µM)	3.9 (≈ 31.2 µM)	7.81 (≈ 62.4 µM)	7.81 (≈ 62.4 µM)	15.6 (≈ 125 µM)	15.6 (≈ 125 µM)	62.5 (≈ 499 µM)	15.6 (≈ 125 µM)	CCN1C(=O)C=CC1=O [N-ETHYLMALEIMIDE]	9.9 (≈ 79.1 µM)	6.7 (≈ 53.5 µM)	125 (≈ 999 µM)	3.9 (≈ 31.2 µM)	> 250	15.6 (≈ 125 µM)	15.6 (≈ 125 µM)	31.2 (≈ 250 µM)	31.2 (≈ 250 µM)	250 (≈ 2000 µM)	15.6 (≈ 125 µM)	15.6 (≈ 125 µM)	MIC [12]: 7.81 mg/L (≈ 62.4 µM); GI50 [13]: 6.5 mg/L (≈ 51.9 µM); MFC [14]: 7.81 mg/L (≈ 62.4 µM); MIC [14]: 7.81 mg/L (≈ 62.4 µM)
